# In the library only some 2.1% were active in any assay of this set; here they are far more common.
# HKDC1 inhibitor: blocks human hexokinase HKDC1 activity | recombinant HKDC1, G6PDH/diaphorase resazurin coupled fluorescence | inhibition, % at 20 µM | actives 0.16% (n = 340,000) | AID 493160;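 active means inhibition above about 35% when tested at 20 µM, limit read from the data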;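 further: plate controls were DMSO wells with enzyme for no effect and DMSO wells lacking enzyme for full effect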
#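 Test system: Recombinant HKDC1 (HK5) hexokinase enzyme, produced in-house | Input: HKDC1 at 5 µg/mL | Buffer or medium: Tris pH 8.0 buffer with MgCl2, Tween-20, BSA, BME | Schedule: 90 min reaction incubation at room temperature, dark | Technique: Resazurin-to-resorufin fluorescence via G6PDH and diaphorase coupling, 525/613 nm | Controls: DMSO wells with and without enzyme mix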
# B2AR ag: activates human beta-2 adrenergic receptor causing internalization | actives 0.43% (n = 340,000) | response, % (no concentration beside the values) | Am2.2-beta2AR cells, FAP receptor internalization, flow cytometry | P07550;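 active means response above a set limit, near 3 SD of response in nonfluorescent compounds, cut at about 42% in these data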
# Target sequence (P07550 whole entry, looked up): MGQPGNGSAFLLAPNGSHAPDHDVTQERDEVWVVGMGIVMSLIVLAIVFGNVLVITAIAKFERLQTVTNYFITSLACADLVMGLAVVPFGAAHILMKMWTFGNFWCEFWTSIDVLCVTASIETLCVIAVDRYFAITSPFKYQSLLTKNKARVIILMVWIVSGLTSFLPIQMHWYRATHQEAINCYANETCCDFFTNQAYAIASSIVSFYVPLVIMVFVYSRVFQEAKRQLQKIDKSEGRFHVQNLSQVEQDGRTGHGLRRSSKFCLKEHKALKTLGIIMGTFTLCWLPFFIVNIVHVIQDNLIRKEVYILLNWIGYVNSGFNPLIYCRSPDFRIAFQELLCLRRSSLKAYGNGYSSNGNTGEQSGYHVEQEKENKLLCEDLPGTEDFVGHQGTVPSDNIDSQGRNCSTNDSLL
# PfGluPho inh: PfG6PD (Plasmodium falciparum) enzyme inhibition; PfGluPho enzyme, NADPH resazurin-diaphorase fluorescence; inhibition, % at 20 µM; actives 0.78% (n = 350,000); AID 504690;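 active means inhibition reaching at least a set limit at 20 µM in the primary screen, cut at about 59% in these data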;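 further: 0% = DMSO wells with substrate and 100% = DMSO wells lacking glucose-6-phosphate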
# aDG glyco up: increases alpha dystroglycan glycosylation. activation, % at 10 µM. actives 0.22% (n = 360,000). Pro5-aDG cells, alpha-DG glycosylation AlphaScreen (IIH6); 0% Pro5, 100% B10-LARGE cell signal. AID 624168;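 active means activation of at least 8% versus controls, or a plate z-score of at least 8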;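 further: Pro5 are CHO cells carrying HIG-tagged alpha-DG that lacks glycosylation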
# UCH37 DUB inh: inhibitors of human deubiquitinating enzyme UCH37 | purified proteasome/UCH37, Ub-AMC cleavage fluorescence | inhibition, % (concentration not given with the values) | actives 0.33% (n = 330,000);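 active means mean inhibition over replicate wells above about 20%, limit read from the data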;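 further: 0% = compound-free wells with enzyme and 100% = wells lacking proteasome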
#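 Material: human UCH37 enzyme supplied as purified proteasome complex. Measure: % inhibition of Ub-AMC cleavage fluorescence. Medium: pH 7.4 Tris-HCl (50 mM) with ovalbumin, ATP-MgCl2, DTT. Times: 30 min preincubation with enzyme, 25 min cleavage at room temperature. Detection: AMC fluorescence intensity at 355/460 nm.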
# H9c2 protect: myocardial damage modulation in H9c2 cells; actives 0.63% (n = 360,000); H9c2 cardiomyocytes, H2O2 injury protection, ATPLite, 2 h; protection from H2O2 cell death, % at 20 µM;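 active means compounds giving at least 50% protection of heart cells from peroxide-induced death in the single-dose screen, raw or plate-pattern-corrected value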;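 further: 0% = DMSO wells with peroxide and 100% = DMSO wells without peroxide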
# PfGluPho conf: confirmation of Plasmodium falciparum G6PD inhibitors. shares compounds with PfGluPho inh. recombinant PfGluPho, NADPH-diaphorase-resazurin fluorescence. inhibition, % at 20 µM. actives 34% (n = 2,400). AID 504753;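 active means inhibition of at least 50% at 20 µM in any single replicate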;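 further: 0% = DMSO with substrate and 100% = DMSO lacking glucose-6-phosphate substrate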
# Diaph ctr 10uM: counter-screen for P. falciparum G6PD inhibitors: diaphorase inhibitors, oxidizers | actives 39% (n = 820) | shares compounds with PfGluPho inh | inhibition, % at 20 µM | diaphorase-coupled resazurin reduction, fluorescence, NADPH 10 uM | AID 504862;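 active means average inhibition reaching 50% or more with the compound at 20 µM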;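 further: resorufin red fluorescence formed as diaphorase reduces resazurin using NADPH; 0% = DMSO with enzyme and 100% = DMSO without enzyme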
# Diaph ctr 30uM: inhibits diaphorase or oxidizes, flagging false PfG6PD hits. shares compounds with PfGluPho inh. Diaphorase/resazurin coupled assay, resorufin fluorescence, 30 uM NADPH. inhibition, % at 20 µM. actives 29% (n = 820). AID 504863;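 active means inhibition averaging 50% or more, tested at 20 µM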;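 further: 0% = DMSO with enzyme and 100% = DMSO wells lacking diaphorase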
# The depositor's hits bear a star; i = inactive; x = no result given.
SMILES,HKDC1 inhibitor,B2AR ag,PfGluPho inh,aDG glyco up,UCH37 DUB inh,H9c2 protect,PfGluPho conf,Diaph ctr 10uM,Diaph ctr 30uM
Cc1cccn2c(=O)c3cc(C(=O)NC4CCCC4)c(=N)n(C4CCCC4)c3nc12,-22,14,82*,1,i,-20,23,x,x
O=C(c1ccccc1Cl)N(C(=O)c1ccccc1Cl)c1nccc(-c2cccs2)n1,8,-6,110*,0,4,6,69*,73*,65*
COc1c(C)cccc1C(=O)Nc1ccc(N2CCOCC2)c(Cl)c1,-7,4,68*,0,4,-12,39,x,x
CC(=NOC(=O)c1ccccc1Br)c1ccc(C)cc1,x,x,x,x,1,x,x,x,x
COc1cc(/C=C/c2ccc3cccc(O)c3n2)cc(OC)c1OC,2,27,-1,0,1,39,x,x,x
O=C(Nc1ccccc1)N(O)c1ccc(Cl)cc1,0,4,87*,0,5,-37,35,x,x
O=C(Nc1ccc(C(=O)NCc2ccc(F)cc2)cc1)C1=CSCCO1,6,-9,4,0,1,0,x,x,x
CCOC(=O)C(C)On1c(-c2cccc(Cl)c2)nc2ccc([N+](=O)[O-])cc21 (stereo not drawn),-5,2,64*,1,-3,-26,2,x,x
C=CCN=c1scc(-c2ccco2)n1/N=C/c1ccc(O)c(O)c1O,22,27,73*,0,x,17,48*,-2,15
C/C(=N\Nc1ccc([N+](=O)[O-])cc1[N+](=O)[O-])c1cccnc1,-4,1,-8,0,x,-1,x,x,x
Fc1ccccc1C=NNc1nn[nH]n1,x,x,x,x,2,x,x,x,x
CC(CCc1ccc2c(c1)OCO2)=N/N=C1/NC(=O)CC(C(=O)Nc2ccc(Cl)cc2)S1 (stereo not drawn),x,x,x,x,6,x,x,x,x
CCOc1ccc(-c2nnc3sc(COc4ccccc4)nn23)cc1,-2,-11,-9,0,2,0,x,x,x
CSc1nc(=S)cc(C)[nH]1,-6,0,70*,0,2,4,18,x,x
Cc1cccc(CNC(=O)c2ccc3c(c2)N(C)CCS3)c1,-6,-8,71*,0,-46,-3,-20,x,x
O=c1[nH]c(Nc2ccccc2)cc2ccccc12,13,-25,5,0,-27,-8,x,x,x
COc1cccc2c1C(=N)c1c(O)c3c(c(O)c1C2=O)CC(O)(C(C)=O)CC3OC1CC(N)C(O)C(C)O1 (stereo not drawn),10,4,60*,-1,x,-3,20,x,x
CCn1cc(C=NNC(=O)c2ccccc2Cl)cn1,x,x,x,x,-1,x,x,x,x
COc1ccc2[nH]c(=O)cc(C(=O)O)c2c1,3,-2,-13,0,-374,2,x,x,x
CCOC(=O)CN1C(=O)S/C(=C\c2ccc(-c3cccc(C(=O)O)c3C)o2)C1=O,4,-3,16,0,8,5,x,x,x
Nc1cc(S(=O)(=O)Nc2ccccc2Cl)ccc1N1CCCCC1,-5,0,67*,2,3,-15,40,x,x
CC(=NNc1ccc([N+](=O)[O-])cc1)c1ccc(-n2nncc2C(C)(C)C)cc1,x,x,x,x,6,x,x,x,x
CCCc1cc(=O)[nH]c(SCC(=O)NC2CCCc3ccccc32)n1 (stereo not drawn),2,5,64*,0,1,-5,29,x,x
O=C(CNc1cccc2ccccc12)N/N=C/c1ccccn1,18,-4,60*,0,x,-3,20,x,x
Oc1ccc(C2C[C@H]3CC[C@@H]2C3)cc1O (stereo partly drawn),5,3,79*,0,2,31,77*,27,23
O=C(CNc1ccc(F)cc1)NN=Cc1c(O)ccc2ccccc12,x,x,x,x,-1,x,x,x,x
